Data reported in ChEMBL document CHEMBL1156267, “Studies of the synthesis of all stereoisomers of MG-132 proteasome inhibitors in the tumor targeting approach” (J Med Chem, 2010).
pIC50, pKi: −log10 of the molar value. Calls of active or inactive are those of the source. The calls are words filed in the database; no cut-off is given here. Square brackets hold non-standard residues; d marks the D form. Peptide text beside a SMILES is read from it. * marks the point of attachment. 1Nal = N[C@@H](Cc1cccc2ccccc12)C(=O)O; 2Nal = N[C@@H](Cc1ccc2ccccc2c1)C(=O)O; Cbz = O=C(OCc1ccccc1)*

Columns and labels:
EMT6 [1] = test: Inhibition of proteasome in mouse EMT6 cell lysate assessed as cleavage of Suc-leu-leu-val-Tyr-AMC at 100 nM after 30 mins; set-up: scale not given: the % may be the effect or the level left
J558L [2] = test: Inhibition of proteasome in mouse J558L cell lysate assessed as cleavage of Suc-leu-leu-val-Tyr-AMC at 100 nM after 30 mins; set-up: scale not given: the % may be the effect or the level left
EMT6 [3] = test: Inhibition of proteasome in mouse EMT6 cell lysate assessed as cleavage of Suc-leu-leu-val-Tyr-AMC at 1000 nM after 60 mins; set-up: scale not given: the % may be the effect or the level left
EMT6 [4] = test: Inhibition of proteasome in mouse EMT6 cell lysate assessed as cleavage of Suc-leu-leu-val-Tyr-AMC at 100 nM after 60 mins; set-up: scale not given: the % may be the effect or the level left
J558L [5] = test: Inhibition of proteasome in mouse J558L cell lysate assessed as cleavage of Suc-leu-leu-val-Tyr-AMC at 1000 nM after 60 mins; set-up: scale not given: the % may be the effect or the level left
EMT6 [6] = test: Inhibition of proteasome in mouse EMT6 cell lysate assessed as cleavage of Suc-leu-leu-val-Tyr-AMC at 1000 nM after 30 mins; set-up: scale not given: the % may be the effect or the level left
J558L [7] = test: Inhibition of proteasome in mouse J558L cell lysate assessed as cleavage of Suc-leu-leu-val-Tyr-AMC at 1000 nM after 15 mins; set-up: scale not given: the % may be the effect or the level left
J558L [8] = test: Inhibition of proteasome in mouse J558L cell lysate assessed as cleavage of Suc-leu-leu-val-Tyr-AMC at 100 nM after 15 mins; set-up: scale not given: the % may be the effect or the level left
EMT6 [9] = test: Inhibition of proteasome in mouse EMT6 cell lysate assessed as cleavage of Suc-leu-leu-val-Tyr-AMC at 1000 nM after 15 mins; set-up: scale not given: the % may be the effect or the level left
J558L [10] = test: Inhibition of proteasome in mouse J558L cell lysate assessed as cleavage of Suc-leu-leu-val-Tyr-AMC at 100 nM after 60 mins; set-up: scale not given: the % may be the effect or the level left
EMT6 [11] = test: Inhibition of proteasome in mouse EMT6 cell lysate assessed as cleavage of Suc-leu-leu-val-Tyr-AMC at 100 nM after 15 mins; set-up: scale not given: the % may be the effect or the level left
J558L [12] = test: Inhibition of proteasome in mouse J558L cell lysate assessed as cleavage of Suc-leu-leu-val-Tyr-AMC at 1000 nM after 30 mins; set-up: scale not given: the % may be the effect or the level left
[13] = Inhibition of trypsin-like activity of 20S proteasome from human erythrocyte
Method in brief: (§1)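 Substrates were Suc-Leu-Leu-Val-Tyr-AMC (chymotrypsin-like), Ac-Arg-Leu-Arg-AMC (trypsin-like) and Z-Leu-Leu-Glu-βNA (PGPH). Hydrolysis was read by fluorescence at ex 355 / em 460 nm against DMSO solvent controls.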

[14] = Inhibition of peptidylglutamyl peptide hydrolyzing-like activity of 20S proteasome from human erythrocyte
Method in brief: as §1

EMT6 [15] = test: Cytotoxicity against mouse EMT6 cells after 24 hrs by crystal violet staining
[16] = Inhibition of chymotrypsin-like activity of 20S proteasome from human erythrocyte
Method in brief: as §1

J558L [17] = test: Cytotoxicity against mouse J558L cells after 24 hrs by MTT assay; type: functional, cell-based
Method in brief: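 Murine J558L myeloma cells grown in RPMI-1640 with 10% heat-inactivated FCS, antibiotics, 2-mercaptoethanol and 2 mM L-glutamine. Cells were seeded at 3 × 10³ per well and compounds were added the next day. MTT at 1 mg/mL was present for the last 4 h. Cells were lysed in SDS/DMF buffer at pH 4.7 overnight and read at 570 nm. Viability is (A_e − A_b)×100/(A_c − A_b), relative to medium-only cultures.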

[18] = Inhibition of 20S proteasome from human erythrocyte
Method in brief: as §1

Compound	Activity (EMT6 [1])	Activity (J558L [2])	Activity (EMT6 [3])	Activity (EMT6 [4])	Activity (J558L [5])	Activity (EMT6 [6])	Activity (J558L [7])	Activity (J558L [8])	Activity (EMT6 [9])	Activity (J558L [10])	Activity (EMT6 [11])	Activity (J558L [12])	pIC50 [13]	pIC50 [14]	pIC50 [16]	pKi [18]	Activity (EMT6 [15])	Activity (J558L [17])
CC(C)CC(NC(=O)[C@H](CC(C)C)NC(=O)OCc1ccccc1)C(=O)N[C@@H](C=O)CC(C)C (stereo in doubt; (+)) [listing 1 of 2 here]	103%	105%	106%	99%	106%	111%	107%	104%	118%	107%	110%	106%	–	–	–	–	–	–
CC(C)C[C@@H](C=O)NC(=O)[C@@H](CC(C)C)NC(=O)[C@H](CC(C)C)NC(=O)OCc1ccccc1	22%	36%	13%	31%	38%	7%	11%	25%	5%	50%	17%	21%	4.46	5.53	6.66	–	inactive	inactive
CC(C)CC(NC(=O)[C@@H](CC(C)C)NC(=O)OCc1ccccc1)C(=O)N[C@H](C=O)CC(C)C (stereo in doubt) [listing 1 of 2 here]	–	–	–	–	–	–	–	–	–	–	–	–	–	4.76	5.75	–	–	–
CC(C)CC(NC(=O)[C@H](CC(C)C)NC(=O)OCc1ccccc1)C(=O)N[C@@H](C=O)CC(C)C (stereo in doubt; (+)) [listing 2 of 2 here]	–	–	–	–	–	–	–	–	–	–	–	–	< 4.00	< 4.00	< 4.00	–	–	–
CC(C)C[C@@H](C=O)NC(=O)[C@H](CC(C)C)NC(=O)[C@H](CC(C)C)NC(=O)OCc1ccccc1 (stereo in doubt)	77%	91%	50%	86%	74%	37%	71%	84%	29%	95%	71%	72%	–	–	–	–	–	–
CC(C)CC(NC(=O)[C@H](CC(C)C)NC(=O)OCc1ccccc1)C(=O)N[C@@H](C=O)CC(C)C (stereo in doubt; (-)) [listing 1 of 2 here]	91%	93%	53%	91%	77%	46%	55%	92%	44%	94%	95%	64%	–	–	–	–	–	–
CC(C)C[C@@H](C=O)NC(=O)[C@H](Cc1cccc2ccccc12)NC(=O)[C@H](Cc1ccc2ccccc2c1)NC(=O)OCc1ccccc1 (Cbz-[2Nal]-[1Nal]-Leu-aldehyde)	–	–	–	–	–	–	–	–	–	–	–	–	–	–	–	10.82	–	–
CC(C)CC(NC(=O)[C@H](CC(C)C)NC(=O)OCc1ccccc1)C(=O)N[C@@H](C=O)CC(C)C (stereo in doubt; (-)) [listing 2 of 2 here]	–	–	–	–	–	–	–	–	–	–	–	–	4.04	4.64	6.01	–	–	–

Now from value to molecule, other results behind:

Activity (EMT6 [1])	Activity (J558L [2])	Activity (EMT6 [3])	Activity (EMT6 [4])	Activity (J558L [5])	Activity (EMT6 [6])	Activity (J558L [7])	Activity (J558L [8])	Activity (EMT6 [9])	Activity (J558L [10])	Activity (EMT6 [11])	Activity (J558L [12])	pIC50 [13]	pIC50 [14]	pIC50 [16]	pKi [18]	Compound	Activity (EMT6 [15])	Activity (J558L [17])
–	–	–	–	–	–	–	–	–	–	–	–	–	–	–	9.21	CC(C)C[C@H](NC(=O)[C@H](Cc1ccccc1)NC(=O)c1cnccn1)B(O)O [BORTEZOMIB]	–	–
–	–	–	–	–	–	–	–	–	–	–	–	3.98	5.24	6.05	8.40	CC(C)C[C@@H](C=O)NC(=O)[C@H](CC(C)C)NC(=O)[C@H](CC(C)C)NC(=O)OCc1ccccc1 (stereo in doubt; 2) [MG-132]	–	–
–	–	–	–	–	–	–	–	–	–	–	–	< 4.00	< 4.00	5.26	–	CC(C)C[C@@H](C=O)NC(=O)[C@H](CC(C)C)NC(=O)[C@H](CC(C)C)NC(=O)OCc1ccccc1 (stereo in doubt) [MG-132]	–	–
90%	89%	78%	91%	71%	70%	58%	87%	62%	89%	90%	66%	< 4.00	4.95	5.01	–	CC(C)C[C@H](C=O)NC(=O)[C@@H](CC(C)C)NC(=O)[C@@H](CC(C)C)NC(=O)OCc1ccccc1	–	–
25%	44%	19%	35%	44%	14%	15%	32%	12%	60%	20%	25%	–	–	–	–	CC(C)C[C@@H](C=O)NC(=O)[C@H](CC(C)C)NC(=O)[C@H](CC(C)C)NC(=O)OCc1ccccc1 (stereo in doubt; 2)	–	–
–	110%	–	–	99%	–	102%	100%	–	112%	–	96%	< 4.00	< 4.00	< 4.00	–	CC(C)C[C@H](NC(=O)[C@@H](CC(C)C)NC(=O)OCc1ccccc1)C(=O)N[C@@H](C=O)CC(C)C	–	–
–	–	–	–	–	–	–	–	–	–	–	–	< 4.00	< 4.00	< 4.00	–	CC(C)CC(NC(=O)[C@@H](CC(C)C)NC(=O)OCc1ccccc1)C(=O)N[C@H](C=O)CC(C)C (single isomer, unassigned; (+)) [listing 1 of 2 here]	–	–
85%	77%	67%	84%	53%	61%	30%	71%	61%	82%	87%	40%	–	–	–	–	CC(C)CC(NC(=O)[C@@H](CC(C)C)NC(=O)OCc1ccccc1)C(=O)N[C@H](C=O)CC(C)C (stereo in doubt) [listing 2 of 2 here]	–	–
95%	118%	99%	95%	121%	100%	114%	115%	104%	123%	97%	117%	–	–	–	–	CC(C)CC(NC(=O)[C@@H](CC(C)C)NC(=O)OCc1ccccc1)C(=O)N[C@H](C=O)CC(C)C (single isomer, unassigned; (+)) [listing 2 of 2 here]	–	–
